Data set [1] has as its system Escherichia coli. The data set is described as follows: Antibacterial activity against Escherichia coli ATCC 25922 after 18 hrs by agar dilution method. The data set is classed as functional. The note with it: ATCC 25922, 18 h. The method in brief: (§1)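 Serial two-fold agar dilution per CLSI; bacteria cultured in Mueller-Hinton broth, inoculum about 10^4 cfu/spot; final concentrations 0.03-128 µg/mL; plates incubated 35 °C for 18 h. MIC = lowest concentration preventing visible growth; representative of at least two independent experiments, a third run when the two disagreed.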
A general note: Agar dilution tests growth on a series of plates holding different concentrations.

Data set [2] concerns Escherichia coli. The data set is described as follows: Antibacterial activity against extended-spectrum beta-lactamase producing Escherichia coli isolate 14-11 after 18 hrs by agar dilution method. The data set is classed as functional. The conditions noted are these: isolate 14-11, 18 h. The method in brief: as §1
Data set [3] has as its system Klebsiella pneumoniae. The data set is described as follows: Antibacterial activity against extended-spectrum beta-lactamase producing Klebsiella pneumoniae 700603 after 18 hrs by agar dilution method. In kind it is functional. The conditions noted are these: Klebsiella pneumoniae, 700603, 18 h. The method, boiled down:
as §1

For data set [4], the system named is Klebsiella pneumoniae. The data set is described as follows: Antibacterial activity against NDM-1 producing Klebsiella pneumoniae ATCC BAA-2146 after 18 hrs by agar dilution method. In kind it is functional. The note with it: ATCC BAA-2146, 18 h. The method, boiled down: as §1
The test system of the next data set is Pseudomonas aeruginosa. The data set is described as follows: Antibacterial activity against Pseudomonas aeruginosa ATCC 27853 after 18 hrs by agar dilution method. The data set is classed as functional. The conditions noted are these: ATCC 27853, 18 h. The method, boiled down: as §1
In the next data set the test system is Acinetobacter baumannii. The data set is described as follows: Antibacterial activity against Acinetobacter baumannii ATCC 19606 after 18 hrs by agar dilution method. In kind it is functional. The conditions noted are these: ATCC 19606 = CIP 70.34 = JCM 6841, 18 h. The method, boiled down:
as §1

Data set [5] is described as follows: Cytotoxicity against African green monkey Vero cells after 72 hrs by MTT assay. In kind it is cell-based. The conditions noted are these: chlorocebus sabaeus, Vero cells. The method, boiled down: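 Vero cells seeded at 2x10^3 cells/well, incubated 24 h at 37 °C, 5% CO2, then exposed to compound 72 h; MTT added for 2 h, medium removed, formazan dissolved in DMSO, absorbance read at 570 nm. Viability relative to untreated cells (100%); CC50 as mean ± SD of three independent experiments, each in triplicate.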

Data set [6] is described as follows: Acute toxicity in iv dosed ICR mouse assessed as survival measured daily for 7 days. The conditions noted are these: in vivo. In kind it is organism-based. The method in brief: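 ICR mice, 18 to 22 g, 4 weeks old, 10 per group (5 male, 5 female). Four to five intravenous dose groups per compound. Survival recorded daily for 7 days. LD50 (dose per kg body weight lethal to 50%) calculated by the Bliss method. LD50 values compared by one-way ANOVA.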

The test system of data set [7] is Mus musculus. The data set is described as follows: Nephrotoxicity in ICR mouse assessed as tubular dilation at 2.5 mg/kg, iv bid for 7 days measured after 2 hrs post last dose by hematoxylin and eosin staining based assay. In kind it is toxicity, organism-based. The conditions noted are these: in vivo. The method in brief:
(§2)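 ICR mice, 18-22 g, 4 weeks old, n=8 per group (4 male, 4 female); component in saline (0.25 mg/mL, kept at 4 °C) given iv at 2.5 mg/kg twice daily, 8 h apart, for 7 days. Kidneys taken 2 h after last dose, formalin-fixed, paraffin-embedded, sectioned, H&E stained and examined by light microscopy; saline controls included.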

Data set [8] has as its system Mus musculus. The data set is described as follows: Nephrotoxicity in ICR mouse assessed as induction of prominent nuclei at 2.5 mg/kg, iv bid for 7 days measured after 2 hrs post last dose by hematoxylin and eosin staining based assay. In kind it is toxicity, organism-based. The conditions noted are these: in vivo. The method in brief: as §2
Data set [9] has as its system Mus musculus. The data set is described as follows: Nephrotoxicity in ICR mouse assessed as pale tubular casts at 2.5 mg/kg, iv bid for 7 days measured after 2 hrs post last dose by hematoxylin and eosin staining based assay. In kind it is toxicity, organism-based. The note with it: in vivo. The method, boiled down:
as §2

Each structure is given as a SMILES string. Converted amounts (≈) assume the structure as drawn. Bridge positions count the residues as written; N and C are the ends. Square brackets hold non-standard residues; d marks the D form. Peptide text beside a SMILES is read from it. * marks the point of attachment. Heptanoyl(6-Me) = CC(C)CCCCC(=O)*; Dab = NCC[C@H](N)C(=O)O; Nva = CCC[C@H](N)C(=O)O Where only a bound is given, the exact number is not on record here.

With `CC(C)CCCCC(=O)N[C@@H](CCN)C(=O)N[C@H](C(=O)N[C@@H](CCN)C(=O)N[C@H]1CCNC(=O)[C@H]([C@@H](C)O)NC(=O)[C@H](CCN)NC(=O)[C@H](CCN)NC(=O)[C@H](C(C)C)NC(=O)[C@@H](CC(C)C)NC(=O)[C@H](CCN)NC1=O)[C@@H](C)O` ({Heptanoyl(6-Me)}-[Dab]T[Dab][Dab][Dab][dL]V[Dab][Dab]T; lactam 4-C), the MIC (usually the lowest concentration found to suppress growth) against Escherichia coli [1] is 0.5 µg/mL (≈ 0.438 µM); in the data set on Escherichia coli [2] it was 0.25 µg/mL (≈ 0.219 µM); with Klebsiella pneumoniae [3], 0.5 µg/mL (≈ 0.438 µM); with Klebsiella pneumoniae [4] it was 0.5 µg/mL (≈ 0.438 µM); against Pseudomonas aeruginosa, 2 µg/mL (≈ 1.75 µM); against Acinetobacter baumannii, 1 µg/mL (≈ 0.876 µM). For the same molecule, in data set [5], the CC50 (in general, the concentration giving 50% cytotoxicity) at 72 h is 225 µg/mL (≈ 197 µM). Moreover, the LD50 (in general, the dose expected to kill half of the subjects tested) at 168 h in data set [6] is 13.2 mg/kg.
As to `CC(C)CCCCC(=O)N[C@@H](CCN)C(=O)N[C@H](C(=O)N[C@@H](CCN)C(=O)N[C@H]1CCNC(=O)[C@H]([C@@H](C)O)NC(=O)[C@H](CCN)NC(=O)[C@H](CCN)NC(=O)[C@H](CC(C)C)NC(=O)[C@@H](Cc2ccccc2)NC(=O)[C@H](CCN)NC1=O)[C@@H](C)O` [POLYMYXIN B2] ({Heptanoyl(6-Me)}-[Dab]T[Dab][Dab][Dab][dF]L[Dab][Dab]T; lactam 4-C), the MIC against Escherichia coli [1] was 0.5 µg/mL (≈ 0.42 µM); in the data set with Escherichia coli [2], 0.5 µg/mL (≈ 0.42 µM); against Klebsiella pneumoniae [3], 1 µg/mL (≈ 0.841 µM); against Klebsiella pneumoniae [4], 1 µg/mL (≈ 0.841 µM); in the data set on Pseudomonas aeruginosa, 2 µg/mL (≈ 1.68 µM); with Acinetobacter baumannii, 0.5 µg/mL (≈ 0.42 µM). The same molecule gave a CC50 at 72 h in [5] of 159 µg/mL (≈ 134 µM). The LD50 at 168 h in data set [6] is 12.6 mg/kg. Further, the Activity result in the data set on Mus musculus [7], in the data set on Mus musculus [8] and with Mus musculus [9] was “Toxic” each time.
With `CC(C)CCCCC(=O)N[C@@H](CCN)C(=O)N[C@H](C(=O)N[C@H](CO)C(=O)N[C@H]1CCNC(=O)[C@H]([C@@H](C)O)NC(=O)[C@H](CCN)NC(=O)[C@H](CCN)NC(=O)[C@H]([C@@H](C)O)NC(=O)[C@@H](Cc2ccccc2)NC(=O)[C@H](CCN)NC1=O)[C@@H](C)O` ({Heptanoyl(6-Me)}-[Dab]T[dS][Dab][Dab][dF]T[Dab][Dab]T; lactam 4-C), the minimal inhibitory concentration (MIC) against Escherichia coli [1] was 0.25 µg/mL (≈ 0.215 µM); in the data set on Escherichia coli [2], 0.25 µg/mL (≈ 0.215 µM); against Klebsiella pneumoniae [3] it was 0.5 µg/mL (≈ 0.429 µM); against Klebsiella pneumoniae [4], 0.5 µg/mL (≈ 0.429 µM); in the data set on Pseudomonas aeruginosa it was 2 µg/mL (≈ 1.72 µM); against Acinetobacter baumannii, 0.25 µg/mL (≈ 0.215 µM). Further, the CC50 at 72 h in data set [5] was over 500 µg/mL. Also, in [6], the LD50 at 168 h came to 17 mg/kg. The Activity entry with Mus musculus [7], in the data set with Mus musculus [8] and with Mus musculus [9] was “Non-Toxic” in each case.
Turning to `CC(C)CCCCC(=O)N[C@@H](CCN)C(=O)N[C@H](C(=O)N[C@@H](CCN)C(=O)N[C@H]1CCNC(=O)[C@H]([C@@H](C)O)NC(=O)[C@H](CCN)NC(=O)[C@H](CCN)NC(=O)[C@H]([C@@H](C)O)NC(=O)[C@@H](CC(C)C)NC(=O)[C@H](CCN)NC1=O)[C@@H](C)O`, the MIC came to 0.5 µg/mL (≈ 0.437 µM) against Escherichia coli [1]; 0.25 µg/mL (≈ 0.219 µM) in the data set with Escherichia coli [2]; 0.5 µg/mL (≈ 0.437 µM) with Klebsiella pneumoniae [3]; 0.5 µg/mL (≈ 0.437 µM) against Klebsiella pneumoniae [4]; 0.5 µg/mL (≈ 0.437 µM) against Pseudomonas aeruginosa; 1 µg/mL (≈ 0.875 µM) in the data set on Acinetobacter baumannii. Also, in [5], the 50% cytotoxic concentration (CC50) at 72 h is 276 µg/mL (≈ 241 µM). In data set [6], the LD50 at 168 h amounted to 13 mg/kg. Also, the Activity entry with Mus musculus [7], in the data set on Mus musculus [8] and in the data set on Mus musculus [9] was “Non-Toxic” each time.
`CCC[C@@H]1NC(=O)[C@@H](CC(C)C)NC(=O)[C@H](CCN)NC(=O)[C@@H](NC(=O)[C@H](CCN)NC(=O)[C@@H](NC(=O)[C@H](CCN)NC(=O)CCCCC(C)C)[C@@H](C)O)CCNC(=O)[C@H]([C@@H](C)O)NC(=O)[C@H](CCN)NC(=O)[C@H](CCN)NC1=O` ({Heptanoyl(6-Me)}-[Dab]T[Dab][Dab][Dab][dL][Nva][Dab][Dab]T; lactam 4-C): the minimal inhibitory concentration (MIC) is 0.5 µg/mL (≈ 0.438 µM) in the data set with Escherichia coli [1]; 0.25 µg/mL (≈ 0.219 µM) in the data set on Escherichia coli [2]; 0.5 µg/mL (≈ 0.438 µM) against Klebsiella pneumoniae [3]; 0.5 µg/mL (≈ 0.438 µM) in the data set with Klebsiella pneumoniae [4]; 1 µg/mL (≈ 0.876 µM) in the data set on Pseudomonas aeruginosa; 0.5 µg/mL (≈ 0.438 µM) in the data set on Acinetobacter baumannii. The molecule also had a CC50 at 72 h in data set [5] of 168 µg/mL (≈ 147 µM). For the same molecule, the LD50 at 168 h in data set [6] was determined as 12.4 mg/kg.

The record behind these values is ChEMBL document CHEMBL4118103, “Synthesis and Bioactivity Investigation of the Individual Components of Cyclic Lipopeptide Antibiotics” (J Med Chem, 2018).
